In ChEMBL document CHEMBL4177768, “Synthesis and Biological Evaluation of Derivatives of Indoline as Highly Potent Antioxidant and Anti-inflammatory Agents” (J Med Chem, 2018):
Activity calls are given as the source filed them. No cut-off for these calls is given here.

How the values were obtained:
[1] = test system: RAW264.7; test: Antiinflammatory activity in mouse RAW264.7 cells assessed as reduction in LPS-induced IL-6 production at 10 pM incubated for 2 hrs prior to LPS challenge measured after 24 hrs by ELISA; assay type: functional; parameters: scale not given: the % may be the effect or the level left
Procedure, shortened: (§1)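 RAW 264.7 macrophages were plated at 1×10^5 per well, grown overnight and washed with PBS. Compounds in water (final 1 pM-100 nM, medium with 2% FCS) were added 2 h at 37 °C before E. coli 0111:B4 LPS, 2.5 µg/mL. TNF-α was sampled at 8 h; IL-6 and nitrite (Griess) at 24 h. ELISA was used for cytokines. Values are % of the LPS + medium value in each experiment. Budesonide was the reference. 2-3 experiments, 6 wells per concentration.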

[2] = test system: Mus musculus; test: Acute toxicity in Balb/C mouse assessed as change in activity at 100 umol/kg, sc measured over 72 hrs; assay type: organism-based; conditions: in vivo
Procedure, shortened: (§2)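 Male Balb/C mice, 24-28 g, groups of 3; single sc injection of compound at 100 μmoles/kg or saline (1 mL/100 g). Food and water intake, body weight and general activity monitored over 72 h against saline-injected animals.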

[3] = test system: RAW264.7; test: Cytoprotective activity against H2O2-induced oxidative stress in mouse RAW264.7 cells assessed as decrease in LDH release at 1 pM incubated for 2 hrs prior to H2O2 addition by colorimetric assay relative to control; assay type: functional; parameters: scale not given: the % may be the effect or the level left
Procedure, shortened: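 RAW 264.7 cells were seeded and pretreated with compound before H2O2 100 µM, in serum-free medium. Collected medium was centrifuged and incubated with reaction mix 30 min at room temperature. LDH was measured as NADH formation by colorimetric read at 490 nm. n = 8-10 replicates per concentration.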

[4] = test system: Mus musculus; test: Antiinflammatory activity in Balb/C mouse assessed as reduction in LPS-induced TNF-alpha production in plasma at 0.1 umol/kg, sc administered LPS 15 mins post compound treatment measured after 4 hrs by ELISA; assay type: functional, organism-based
Procedure, shortened: (§3)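 Male Balb/C mice, 7-8 weeks old, given compound sc (0.1, 1 or 10 µmoles/kg) or saline. LPS 10 mg/kg was given ip 15 min later, and mice were killed 4 h after that. Spleens were homogenized in PBS with protease inhibitor and centrifuged at 14,000 g, 4 °C. Cytokines in plasma and tissue supernatants were measured by ELISA, with protein by BCA. Dexamethasone 5.6 µmoles/kg was the reference. n = 8-10 mice per treatment.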

[5] = test system: Mus musculus; test: Acute toxicity in Balb/C mouse assessed as change in food intake at 100 umol/kg, sc measured over 72 hrs; assay type: organism-based; conditions: in vivo; procedure, shortened: as §2
[6] = test system: RAW264.7; test: Cytoprotective activity against H2O2-induced oxidative stress in mouse RAW264.7 cells assessed as cell viability at 1 pM incubated for 2 hrs prior to H2O2 addition measured after 24 hrs by MTT assay (reference value: 68 to 72.8%); assay type: functional; conditions: read-out: Activity
[7] = test system: RAW264.7; test: Antiinflammatory activity in mouse RAW264.7 cells assessed as reduction in LPS-induced nitric oxide production at 100 pM incubated for 2 hrs prior to LPS challenge measured after 24 hrs by Griess assay; assay type: functional; parameters: scale not given: the % may be the effect or the level left; procedure, shortened: as §1
[8] = test system: RAW264.7; test: Antiinflammatory activity in mouse RAW264.7 cells assessed as reduction in LPS-induced nitric oxide production at 10 pM incubated for 2 hrs prior to LPS challenge measured after 24 hrs by Griess assay; assay type: functional; parameters: scale not given: the % may be the effect or the level left; procedure, shortened: as §1
[9] = test system: Mus musculus; test: Antiinflammatory activity in Balb/C mouse assessed as reduction in LPS-induced IL6 production in plasma at 0.1 umol/kg, sc administered LPS 15 mins post compound treatment measured after 4 hrs by ELISA; assay type: functional, organism-based; procedure, shortened: as §3
[10] = test system: Mus musculus; test: Acute toxicity in Balb/C mouse assessed as change in body weight at 100 umol/kg, sc measured over 72 hrs; assay type: organism-based; conditions: in vivo; procedure, shortened: as §2
[11] = test system: Mus musculus; test: Antiinflammatory activity in Balb/C mouse assessed as reduction in LPS-induced IL6 production in brain at 0.1 umol/kg, sc administered LPS 15 mins post compound treatment measured after 4 hrs by ELISA; assay type: functional, organism-based
[12] = test system: Mus musculus; test: Antiinflammatory activity in Balb/C mouse assessed as reduction in LPS-induced IL6 production in spleen at 0.1 umol/kg, sc administered LPS 15 mins post compound treatment measured after 4 hrs by ELISA; assay type: functional, organism-based; procedure, shortened: as §3
[13] = test system: RAW264.7; test: Antiinflammatory activity in mouse RAW264.7 cells assessed as reduction in LPS-induced IL-6 production at 100 pM incubated for 2 hrs prior to LPS challenge measured after 24 hrs by ELISA; assay type: functional; parameters: scale not given: the % may be the effect or the level left; procedure, shortened: as §1
[14] = test system: RAW264.7; test: Antiinflammatory activity in mouse RAW264.7 cells assessed as reduction in LPS-induced TNF-alpha production at 10 pM incubated for 2 hrs prior to LPS challenge measured after 8 hrs by ELISA; assay type: functional; parameters: scale not given: the % may be the effect or the level left; procedure, shortened: as §1
[15] = test system: Mus musculus; test: Antiinflammatory activity in Balb/C mouse assessed as reduction in LPS-induced IL6 production in liver at 0.1 to 10 umol/kg, sc administered LPS 15 mins post compound treatment measured after 4 hrs by ELISA; assay type: functional, organism-based
[16] = test system: RAW264.7; test: Cytoprotective activity against H2O2-induced oxidative stress in mouse RAW264.7 cells assessed as decrease in LDH release at 1 pM incubated for 2 hrs prior to H2O2 addition by colorimetric assay relative to control; parameters: scale not given: the % may be the effect or the level left
[17] = test system: Mus musculus; test: Acute toxicity in Balb/C mouse assessed as change in water intake at 100 umol/kg, sc measured over 72 hrs; assay type: organism-based; conditions: in vivo; procedure, shortened: as §2
[18] = test system: Mus musculus; test: Antiinflammatory activity in Balb/C mouse assessed as reduction in LPS-induced TNF-alpha production in spleen at 0.1 umol/kg, sc administered LPS 15 mins post compound treatment measured after 4 hrs by ELISA; assay type: functional, organism-based; procedure, shortened: as §3
[19] = test system: RAW264.7; test: Cytoprotective activity against H2O2-induced oxidative stress in mouse RAW264.7 cells assessed as decrease in caspase-3 activity at 1 pM incubated for 4 hrs prior to H2O2 addition measured after 90 mins by caspase-GloR reagent-based luminescence assay relative to control; assay type: functional; parameters: scale not given: the % may be the effect or the level left
Procedure, shortened: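 RAW 264.7 macrophages were pretreated with compound (1 pM or 1 nM) 4 h before H2O2 100 µM. Medium was replaced with fresh DMEM after 90 min and plates were incubated overnight. Caspase-Glo 3/7 reagent was added and luminescence read after 30 min at room temperature. Mean ± SD, 4-6 replicates.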

[20] = test system: RAW264.7; test: Antiinflammatory activity in mouse RAW264.7 cells assessed as reduction in LPS-induced TNF-alpha production at 1 pM to 100 nM incubated for 2 hrs prior to LPS challenge measured after 8 hrs by ELISA; assay type: functional, cell-based; procedure, shortened: as §1
[21] = test system: Mus musculus; test: Antiinflammatory activity in Balb/C mouse assessed as reduction in LPS-induced TNF-alpha production in spleen at 0.1 to 10 umol/kg, sc administered LPS 15 mins post compound treatment measured after 4 hrs by ELISA; assay type: functional, organism-based; procedure, shortened: as §3
[22] = test system: Mus musculus; test: Antiinflammatory activity in Balb/C mouse assessed as reduction in LPS-induced IL6 production in spleen at 0.1 to 10 umol/kg, sc administered LPS 15 mins post compound treatment measured after 4 hrs by ELISA; assay type: functional, organism-based; procedure, shortened: as §3
[23] = test system: Mus musculus; test: Antiinflammatory activity in Balb/C mouse assessed as reduction in LPS-induced TNF-alpha production in plasma at 0.1 to 10 umol/kg, sc administered LPS 15 mins post compound treatment measured after 4 hrs by ELISA; assay type: functional, organism-based; procedure, shortened: as §3
[24] = Cytotoxicity against mouse RAW264.7 cells assessed as cell viability at 10^-12 M after 24 hrs by MTT assay relative to control; assay type: cell-based; conditions: read-out: Activity
Procedure, shortened: (§4)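 RAW 264.7 cells, seeded at 1×10^4 cells/mL and incubated 24 h, were exposed to compound from 1 pM to 100 nM. Viability was read by MTT (final 0.5 mg/mL, 1 h at 37 °C), with formazan dissolved in DMSO and OD at 570 nm. Results are compared with medium-only cells.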

[25] = test system: RAW264.7; test: Antiinflammatory activity in mouse RAW264.7 cells assessed as reduction in LPS-induced IL-6 production at 1 nM incubated for 2 hrs prior to LPS challenge measured after 24 hrs by ELISA; assay type: functional; parameters: scale not given: the % may be the effect or the level left; procedure, shortened: as §1
[26] = Cytotoxicity against mouse RAW264.7 cells assessed as cell viability at 10^-11 M after 24 hrs by MTT assay relative to control; assay type: cell-based; conditions: read-out: Activity; procedure, shortened: as §4
[27] = test system: Mus musculus; test: Antiinflammatory activity in Balb/C mouse assessed as reduction in LPS-induced IL6 production in plasma at 0.1 to 10 umol/kg, sc administered LPS 15 mins post compound treatment measured after 4 hrs by ELISA; assay type: functional, organism-based; procedure, shortened: as §3
[28] = Cytotoxicity against mouse RAW264.7 cells assessed as cell viability at 10^-10 M after 24 hrs by MTT assay relative to control; assay type: cell-based; conditions: read-out: Activity; procedure, shortened: as §4
[29] = Cytotoxicity against mouse RAW264.7 cells assessed as cell viability at 10^-7 M after 24 hrs by MTT assay relative to control; assay type: cell-based; conditions: read-out: Activity; procedure, shortened: as §4
[30] = test system: RAW264.7; test: Antiinflammatory activity in mouse RAW264.7 cells assessed as reduction in LPS-induced nitric oxide production at 1 nM incubated for 2 hrs prior to LPS challenge measured after 24 hrs by Griess assay; assay type: functional; parameters: scale not given: the % may be the effect or the level left; procedure, shortened: as §1
[31] = Cytotoxicity against mouse RAW264.7 cells assessed as cell viability at 10^-8 M after 24 hrs by MTT assay relative to control; assay type: cell-based; conditions: read-out: Activity; procedure, shortened: as §4
[32] = test system: RAW264.7; test: Antiinflammatory activity in mouse RAW264.7 cells assessed as reduction in LPS-induced nitric oxide production at 1 pM to 100 nM incubated for 2 hrs prior to LPS challenge measured after 24 hrs by Griess assay; assay type: functional, cell-based; procedure, shortened: as §1
[33] = test system: RAW264.7; test: Antiinflammatory activity in mouse RAW264.7 cells assessed as reduction in LPS-induced TNF-alpha production at 1 nM incubated for 2 hrs prior to LPS challenge measured after 8 hrs by ELISA; assay type: functional; parameters: scale not given: the % may be the effect or the level left; procedure, shortened: as §1
[34] = Cytotoxicity against mouse RAW264.7 cells assessed as cell viability at 10^-9 M after 24 hrs by MTT assay relative to control; assay type: cell-based; conditions: read-out: Activity; procedure, shortened: as §4
[35] = test system: Mus musculus; test: Antiinflammatory activity in Balb/C mouse assessed as reduction in LPS-induced IL6 production in brain at 0.1 to 10 umol/kg, sc administered LPS 15 mins post compound treatment measured after 4 hrs by ELISA; assay type: functional, organism-based
[36] = test system: RAW264.7; test: Cytoprotective activity against H2O2-induced oxidative stress in mouse RAW264.7 cells assessed as increase in cell viability at 1 pM incubated for 2 hrs prior to H2O2 addition measured after 24 hrs by MTT assay; assay type: functional, cell-based
Procedure, shortened: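 RAW 264.7 macrophages cultured in DMEM with 10% FCS, seeded at 1 x 10^4 cells/mL. Pretreated 2 h with compound (1 pM to 100 nM) before H2O2 at 100 μM. Viability read by MTT (0.5 mg/mL final, 1 h, 37 °C, DMSO lysis, OD 570 nm) relative to vehicle. 2-3 experiments, at least 6 wells per concentration; mean ± SEM.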

For `CC(C)NC(=O)CCN1CCc2ccccc21.Cl`, the Activity [1] was 50%, the Activity [2] was “Non-Toxic” and the Activity [3] was 16%. The Activity [4] was “Active”, the Activity [5] was “Non-Toxic” and the viability at 1 pM [6] was 93.7%. The Activity [7] was 50%, the Activity [8] was 50% and the Activity [9] was “Active”. The Activity [10] was “Non-Toxic”, the Activity [11] was “Active” and the Activity [12] was “Active”. For the same compound, the Activity [13] was 50%, the Activity [14] was 50% and the Activity [15] was “inactive”. The Activity [16] was 16%, the Activity [17] was “Non-Toxic” and the Activity [18] was “Active”.

In the case of `CC(C)NCCCN1CCc2ccccc21.Cl.Cl`, the Activity [19] is reported as 60%, the Activity [20] is reported as “Dose-dependent effect” and the Activity [2] is reported as “Non-Toxic”. The Activity [3] was 16%, the Activity [5] was “Non-Toxic” and the Activity [21] was “Dose-dependent effect”. For the same compound, the Activity [22] was “Dose-dependent effect”, the Activity [23] was “Dose-dependent effect” and the viability at 24 h, 1e-06 µM [24] was 93.3%. The viability at 1 pM [6] was 98.5%, the Activity [25] was 50% and the Activity [10] was “Non-Toxic”. The viability at 24 h, 1e-05 µM [26] was 102%, the Activity [27] was “Dose-dependent effect” and the viability at 24 h, 0.0001 µM [28] was 99.2%. It also gave a viability at 24 h, 0.1 µM [29] of 91.9%, an Activity [30] of 50% and a viability at 24 h, 0.01 µM [31] of 90.9%. The Activity [15] was “Dose-dependent effect”, the Activity [16] was 16% and the Activity [32] was “Dose-dependent effect”. For the same compound, the Activity [17] was “Non-Toxic”, the Activity [33] was 50% and the viability at 24 h, 0.001 µM [34] was 92.1%. For the same compound, the Activity [35] was “Dose-dependent effect”.

For `O=c1c(O)c(-c2ccc(O)c(O)c2)oc2cc(O)cc(O)c12`, the Activity [36] was “Active”.
